Experimental data collected from several papers.
Protocols differ between the studies behind these lines.
Target: Mitogen-activated protein kinase 8 (MAPK8, Homo sapiens, UniProt P45983)

For `CO[C@@H]1[C@H](N(C)C(=O)c2ccccc2)C[C@H]2O[C@]1(C)n1c3ccccc3c3c4c(c5c6ccccc6n2c5c31)C(=O)NC4`, the inhibition was 22% (enzyme activity, inhibitor; 1 µM).
`C1=C/COCc2cc(ccc2OCCN2CCCC2)Nc2nccc(n2)-c2cccc(c2)COC/1` has a remaining signal of 12% (cell-free assay; 0.1 µM).
For `C#Cc1cnc(Nc2ccnc(CO)c2)nc1Nc1ccccc1S(C)(=O)=NC#N` (stereo not drawn), the remaining signal was 54% (cell-free assay; 1 µM).
The inhibition of `C=CC(=O)N1CCC([C@@H]2CCNc3c(C(N)=O)c(-c4ccc(Oc5ccccc5)cc4)nn32)CC1` is reported as 21% (enzyme activity, inhibitor; 1 µM).
With `N#Cc1ccc(NC(=O)Nc2ccccc2)cc1` the remaining binding was 78% (cell-free assay, competition with immobilised ligand; 25 µM).
The remaining binding of `Cc1ccc(NC(=O)c2ccnc(C(F)(F)F)c2)cc1-c1cc(OCCO)nc(N2CCOCC2)c1` is reported as 80% (binding; 1 µM).
With `C#Cc1cc(-c2cc(Nc3nc(N[C@@H](C)c4ccc(F)cn4)ncc3Cl)n[nH]2)ccc1C=O` the inhibition was 9.62% (enzyme activity, inhibitor; 0.2 µM).
For `CCCCC(=O)Nc1ccc(-c2ccc3ncn(CCC)c(=O)c3c2)cn1`, the remaining binding was 52% (binding, competition with immobilised ligand; 0.5 µM).
`C[C@H]1CC[C@H](n2c3cnccc3c3cnc(Nc4ccc5c(n4)CCN(C(=O)CO)C5)nc32)CC1` has a remaining binding of 7% (binding; 1 µM).
